# Measurements taken from ChEMBL document CHEMBL1165950, “Design and synthesis of new potent anticancer pyrazoles with high FLT3 kinase inhibitory selectivity” (Bioorg Med Chem, 2010).
# Legend:
# Format in all cases: functional
# SF-539 = assay: Cytotoxicity against human SF539 cells assessed as cell growth at 10 uM; conditions: read-out: Activity
# Outline: (§1)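 NCI-60 screen: cells grown in RPMI 1640 with 5% FBS and 2 mM L-glutamine, plated at 5000–40,000 cells/well according to doubling time, and preincubated 24 h at 37 °C, 5% CO2. The single 10 µM dose (DMSO stock) was added, then incubated 48 h. Cells were TCA-fixed and stained with 0.4% SRB, read at 515 nm, and growth % calculated against time-zero and control plates.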
# SNB-19 = assay: Cytotoxicity against human SNB19 cells assessed as cell growth at 10 uM; conditions: read-out: Activity; outline: as §1
# SNB-75 = assay: Cytotoxicity against human SNB75 cells assessed as cell growth at 10 uM; conditions: read-out: Activity; outline: as §1
# U-251 = assay: Cytotoxicity against human U251 cells assessed as cell growth at 10 uM; conditions: read-out: Activity; outline: as §1
# LOX IMVI = assay: Cytotoxicity against human LOXIMVI cells assessed as cell growth at 10 uM; conditions: read-out: Activity; outline: as §1
# Malme-3M = assay: Cytotoxicity against human MALME-3M cells assessed as cell growth at 10 uM; conditions: read-out: Activity; outline: as §1
# M14 = assay: Cytotoxicity against human M14 cells assessed as cell growth at 10 uM; conditions: read-out: Activity; outline: as §1
# MDA-MB-435 = assay: Cytotoxicity against human MDA-MB-435 cells assessed as cell growth at 10 uM; conditions: read-out: Activity; outline: as §1
# SK-MEL-2 = assay: Cytotoxicity against human SK-MEL-2 cells assessed as cell growth at 10 uM; conditions: read-out: Activity; outline: as §1
# SK-MEL-28 = assay: Cytotoxicity against human SK-MEL-28 cells assessed as cell growth at 10 uM; conditions: read-out: Activity; outline: as §1
# SK-MEL-5 = assay: Cytotoxicity against human SK-MEL-5 cells assessed as cell growth at 10 uM; conditions: read-out: Activity; outline: as §1
# UACC-257 = assay: Cytotoxicity against human UACC257 cells assessed as cell growth at 10 uM; conditions: read-out: Activity; outline: as §1
# UACC-62 = assay: Cytotoxicity against human UACC62 cells assessed as cell growth at 10 uM; conditions: read-out: Activity; outline: as §1
# IGROV-1 = assay: Cytotoxicity against human IGROV1 cells assessed as cell growth at 10 uM; conditions: read-out: Activity
# Outline: (§2)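 Single-dose NCI-60 screen at 10 µM. Cells were grown in RPMI 1640 with 5% FBS and 2 mM L-glutamine, then treated for 48 h at 37 °C. Protein was measured by SRB staining with absorbance at 515 nm. Percentage growth was recorded, and inhibition percentage was calculated as 100 minus growth percentage.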
# OVCAR-3 = assay: Cytotoxicity against human OVCAR-3 cells assessed as cell growth at 10 uM; conditions: read-out: Activity; outline: as §1
# OVCAR-4 = assay: Cytotoxicity against human OVCAR4 cells assessed as cell growth at 10 uM; conditions: read-out: Activity; outline: as §1
# OVCAR-5 = assay: Cytotoxicity against human OVCAR5 cells assessed as cell growth at 10 uM; conditions: read-out: Activity; outline: as §1
# OVCAR-8 = assay: Cytotoxicity against human OVCAR8 cells assessed as cell growth at 10 uM; conditions: read-out: Activity; outline: as §1
# NCI/ADR-RES = assay: Cytotoxicity against human NCI/ADR-RES cells assessed as cell growth at 10 uM; conditions: read-out: Activity; outline: as §1
# SK-OV-3 = assay: Cytotoxicity against human SKOV3 cells assessed as cell growth at 10 uM; conditions: read-out: Activity; outline: as §1
# 786-0 = assay: Cytotoxicity against human 786-0 cells assessed as cell growth at 10 uM; conditions: read-out: Activity; outline: as §2
# A498 = assay: Cytotoxicity against human A498 cells assessed as cell growth at 10 uM; conditions: read-out: Activity; outline: as §2
# ACHN = assay: Cytotoxicity against human ACHN cells assessed as cell growth at 10 uM; conditions: read-out: Activity; outline: as §2
# CAKI-1 = assay: Cytotoxicity against human Caki1 cells assessed as cell growth at 10 uM; conditions: read-out: Activity; outline: as §2
# RXF 393 = assay: Cytotoxicity against human RXF393 cells assessed as cell growth at 10 uM; conditions: read-out: Activity; outline: as §1
# SN12C = assay: Cytotoxicity against human SN12C cells assessed as cell growth at 10 uM; conditions: read-out: Activity; outline: as §1
# TK-10 = assay: Cytotoxicity against human TK10 cells assessed as cell growth at 10 uM; conditions: read-out: Activity; outline: as §1
# UO-31 = assay: Cytotoxicity against human UO31 cells assessed as cell growth at 10 uM; conditions: read-out: Activity; outline: as §1
# PC-3 = assay: Cytotoxicity against human PC3 cells assessed as cell growth at 10 uM; conditions: read-out: Activity; outline: as §1
# DU-145 = assay: Cytotoxicity against human DU145 cells assessed as cell growth at 10 uM; conditions: read-out: Activity; outline: as §2
# MCF7 = assay: Cytotoxicity against human MCF7 cells assessed as cell growth at 10 uM; conditions: read-out: Activity; outline: as §1
# MDA-MB-231 = assay: Cytotoxicity against human MDA-MB-231 cells assessed as cell growth at 10 uM; conditions: read-out: Activity; outline: as §1
# [1] = Cytotoxicity against human Hs 578T cells assessed as cell growth at 10 uM; conditions: read-out: Activity; outline: as §2
# BT-549 = assay: Cytotoxicity against human BT549 cells assessed as cell growth at 10 uM; conditions: read-out: Activity; outline: as §2
# T47D = assay: Cytotoxicity against human T47D cells assessed as cell growth at 10 uM; conditions: read-out: Activity; outline: as §1
# MDA-MB-468 = assay: Cytotoxicity against human MDA-MB-468 cells assessed as cell growth at 10 uM; conditions: read-out: Activity; outline: as §1
# [2] = Growth inhibition of human NCI60 cells at 10 uM after 48 hrs by sulforhodamine B assay relative to control; conditions: NCI60, 48 h, read-out: GI
# Outline: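 Single-dose NCI screen at 10 µM across the 60-line panel, 48 h exposure at 37 °C after a 24 h preincubation. Adherent cells were fixed with cold TCA and stained with 0.4% SRB, and absorbance was read at 515 nm. Inhibition % was taken as 100 minus growth %, and the mean across all lines was reported.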
# CCRF-CEM = assay: Cytotoxicity against human CCRF-CEM cells assessed as cell growth at 10 uM; conditions: read-out: Activity; outline: as §2
# HL-60(TB) = assay: Cytotoxicity against human HL-60(TB) cells assessed as cell growth at 10 uM; conditions: read-out: Activity
# Outline: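 NCI 60-cell panel screen at a single concentration of 10 µM. Cells are grown in RPMI 1640 with 5% FBS and 2 mM L-glutamine and read by SRB protein staining at 515 nm. Percent growth is measured relative to time-zero and untreated controls; inhibition % is 100 minus growth %.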
# K562 = assay: Cytotoxicity against human K562 cells assessed as cell growth at 10 uM; conditions: read-out: Activity; outline: as §2
# MOLT-4 = assay: Cytotoxicity against human MOLT4 cells assessed as cell growth at 10 uM; conditions: read-out: Activity; outline: as §1
# [3] = Cytotoxicity against human […] cells assessed as cell growth at 10 uM; conditions: read-out: Activity; outline: as §1
# SR = assay: Cytotoxicity against human SR cells assessed as cell growth at 10 uM; conditions: read-out: Activity; outline: as §1
# A549 = assay: Cytotoxicity against human A549 cells assessed as cell growth at 10 uM; conditions: read-out: Activity; outline: as §2
# EKVX = assay: Cytotoxicity against human EKVX cells assessed as cell growth at 10 uM; conditions: read-out: Activity; outline: as §2
# HOP-62 = assay: Cytotoxicity against human HOP62 cells assessed as cell growth at 10 uM; conditions: read-out: Activity; outline: as §2
# HOP-92 = assay: Cytotoxicity against human HOP92 cells assessed as cell growth at 10 uM; conditions: read-out: Activity; outline: as §2
# NCI-H226 = assay: Cytotoxicity against human NCI-H226 cells assessed as cell growth at 10 uM; conditions: read-out: Activity; outline: as §1
# NCI-H23 = assay: Cytotoxicity against human NCI-H23 cells assessed as cell growth at 10 uM; conditions: read-out: Activity; outline: as §1
# NCI-H322M = assay: Cytotoxicity against human NCI-H322M cells assessed as cell growth at 10 uM; conditions: read-out: Activity; outline: as §1
# NCI-H460 = assay: Cytotoxicity against human NCI-H460 cells assessed as cell growth at 10 uM; conditions: read-out: Activity; outline: as §1
# NCI-H522 = assay: Cytotoxicity against human NCI-H522 cells assessed as cell growth at 10 uM; conditions: read-out: Activity; outline: as §1
# COLO 205 = assay: Cytotoxicity against human COLO205 cells assessed as cell growth at 10 uM; conditions: read-out: Activity; outline: as §2
# HCC 2998 = assay: Cytotoxicity against human HCC2998 cells assessed as cell growth at 10 uM; conditions: read-out: Activity; outline: as §2
# HCT-116 = assay: Cytotoxicity against human HCT116 cells assessed as cell growth at 10 uM; conditions: read-out: Activity; outline: as §2
# HCT-15 = assay: Cytotoxicity against human HCT15 cells assessed as cell growth at 10 uM; conditions: read-out: Activity; outline: as §2
# HT-29 = assay: Cytotoxicity against human HT-29 cells assessed as cell growth at 10 uM; conditions: read-out: Activity; outline: as §2
# KM12 = assay: Cytotoxicity against human KM12 cells assessed as cell growth at 10 uM; conditions: read-out: Activity; outline: as §1
# SW-620 = assay: Cytotoxicity against human SW620 cells assessed as cell growth at 10 uM; conditions: read-out: Activity; outline: as §1
# SF-268 = assay: Cytotoxicity against human SF268 cells assessed as cell growth at 10 uM; conditions: read-out: Activity; outline: as §1
# SF-295 = assay: Cytotoxicity against human SF295 cells assessed as cell growth at 10 uM; conditions: read-out: Activity; outline: as §1
compound,measurement,setting,value
COc1cc(C)cc(-c2c(-c3ccnc(-c4cccc(NC(C)=O)c4)c3)cnn2CC#N)c1,growth at 10 µM,SF-539,84.5%
same,growth at 10 µM,SNB-19,89.6%
same,growth at 10 µM,SNB-75,72.4%
same,growth at 10 µM,U-251,94.3%
same,growth at 10 µM,LOX IMVI,97.5%
same,growth at 10 µM,Malme-3M,108%
same,growth at 10 µM,M14,96.3%
same,growth at 10 µM,MDA-MB-435,99.6%
same,growth at 10 µM,SK-MEL-2,92.1%
same,growth at 10 µM,SK-MEL-28,104%
same,growth at 10 µM,SK-MEL-5,86.9%
same,growth at 10 µM,UACC-257,89.8%
same,growth at 10 µM,UACC-62,81.6%
same,growth at 10 µM,IGROV-1,98.4%
same,growth at 10 µM,OVCAR-3,109%
same,growth at 10 µM,OVCAR-4,99.7%
same,growth at 10 µM,OVCAR-5,91.6%
same,growth at 10 µM,OVCAR-8,88%
same,growth at 10 µM,NCI/ADR-RES,87.3%
same,growth at 10 µM,SK-OV-3,93.3%
same,growth at 10 µM,786-0,84%
same,growth at 10 µM,A498,74.2%
same,growth at 10 µM,ACHN,86%
same,growth at 10 µM,CAKI-1,77.3%
same,growth at 10 µM,RXF 393,81.5%
same,growth at 10 µM,SN12C,83%
same,growth at 10 µM,TK-10,67.1%
same,growth at 10 µM,UO-31,63.6%
same,growth at 10 µM,PC-3,85.8%
same,growth at 10 µM,DU-145,105%
same,growth at 10 µM,MCF7,85%
same,growth at 10 µM,MDA-MB-231,86.5%
same,growth at 10 µM,[1],99%
same,growth at 10 µM,BT-549,79.1%
same,growth at 10 µM,T47D,79.3%
same,growth at 10 µM,MDA-MB-468,82.8%
same,inhibition of growth at 10 µM,[2],9.4%
same,growth at 10 µM,CCRF-CEM,88.9%
same,growth at 10 µM,HL-60(TB),74.7%
same,growth at 10 µM,K562,86.4%
same,growth at 10 µM,MOLT-4,82.8%
same,growth at 10 µM,[3],79.9%
same,growth at 10 µM,SR,80.9%
same,growth at 10 µM,A549,86.7%
same,growth at 10 µM,EKVX,100%
same,growth at 10 µM,HOP-62,98.9%
same,growth at 10 µM,HOP-92,79.6%
same,growth at 10 µM,NCI-H226,93.1%
same,growth at 10 µM,NCI-H23,95.3%
same,growth at 10 µM,NCI-H322M,96.9%
same,growth at 10 µM,NCI-H460,107%
same,growth at 10 µM,NCI-H522,82.5%
same,growth at 10 µM,COLO 205,93.5%
same,growth at 10 µM,HCC 2998,101%
same,growth at 10 µM,HCT-116,96.4%
same,growth at 10 µM,HCT-15,94.5%
same,growth at 10 µM,HT-29,99.4%
same,growth at 10 µM,KM12,109%
same,growth at 10 µM,SW-620,104%
same,growth at 10 µM,SF-268,97.3%
same,growth at 10 µM,SF-295,102%
